In paper PMC7384521 (ACS chemical biology, 2020):

Experiments:
SMARCA4(BD)-HiBiT = assay: HiBiT CETSA of SMARCA4; assay type: cell-based; details: for luminescence of SMARCA4(BD)-HiBiT: OCI/AML-2 cells, 37 °C
In short: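 SMARCA4 bromodomain (residues 1426-1531) fused to HiBiT, stably expressed in OCI/AML-2 cells (alpha-MEM, 20% FBS) by lentiviral spinoculation: 2,000 rpm, 1 h, room temperature, 8 μg/mL polybrene. Cells were drug-treated at 37 °C without heating. Raw luminescence was read after adding Nano-Glo HiBiT lytic detection reagent.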

AF9(YEATS)-HiBiT = assay: ITDR at 37 °C of AF9; assay type: cell-based; details: OCI/AML-2 cells, 1 hour
ENL(YEATS)-HiBiT [1] = assay: HiBiT CETSA performed on pre-lysed cells; details: cells lysed first, then treated; 37 °C
full-length ENL-HiBiT = assay: HiBiT CETSA melt curve of full-length ENL-HiBiT; assay type: cell-based; details: HEK293T cells
ENL(YEATS)-HiBiT [2] = assay: HiBiT CETSA; assay type: cell-based
AF9 YEATS = target: T1, AF9 YEATS (Homo sapiens, UniProt P42568); assay: HTRF histone-binding assay, AF9 YEATS with H3K27cr; details: read-out: IC50, HTRF AF9 YEATS crotonyl-lysine recognition
T1 sequence (P42568 1-138 limits assumed): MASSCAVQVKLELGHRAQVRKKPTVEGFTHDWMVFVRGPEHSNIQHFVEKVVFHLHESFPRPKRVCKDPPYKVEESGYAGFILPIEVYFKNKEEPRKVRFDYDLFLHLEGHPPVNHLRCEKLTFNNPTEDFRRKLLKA
In short: (§1)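 HTRF in 25 mM HEPES pH 7, 20 mM NaCl, 0.2% Pluronic F-127, 0.05% BSA, with 1 nM Eu-anti-His antibody and 8.9 nM APC-streptavidin. ENL: recombinant His-tagged ENL YEATS(1-148), 5 nM, with 13.3 nM biotinylated H3(13-32)K27cr. AF9: purchased AF9 YEATS, 5 nM, with 100 nM of the same peptide. Compound pin-transferred, incubated ≥2 h; 337 nm excitation, 665/620 nm ratio; percent inhibition scaled to vehicle (max) and no-peptide (min) wells.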

ENL YEATS [3] = target: T2, ENL YEATS (Homo sapiens, UniProt Q03111); assay: HTRF histone-binding assay, ENL YEATS with H3K27cr
T2 sequence (Q03111 1-148): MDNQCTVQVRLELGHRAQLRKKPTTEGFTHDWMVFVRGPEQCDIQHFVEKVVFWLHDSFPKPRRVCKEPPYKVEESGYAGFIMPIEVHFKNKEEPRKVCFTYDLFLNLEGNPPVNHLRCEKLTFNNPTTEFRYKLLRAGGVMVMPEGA
In short: as §1

YEATS4/GAS41 = assay: Biolayer interferometry, immobilized biotin-YEATS4; assay type: binding; details: BLI
BRD4 bromodomain 1 (BD1) = assay: HTRF histone-binding assay, BRD4 BD1 with tetra-acetyl H4
In short: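 BRD4 BD1 (purchased, 10 nM) with 13.3 nM tetra-acetylated H4. Buffer was 25 mM HEPES pH 7, 20 mM NaCl, 0.2% Pluronic F-127, 0.05% BSA; detection used 1 nM Eu-anti-His antibody plus 8.9 nM APC-streptavidin. Compound added by pin tool and incubated 2 h or more. Read at 337 nm excitation as the 665/620 nm emission ratio; percent inhibition relative to vehicle (maximum) and no-peptide (minimum) controls.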

endogenous ENL protein = assay: Immunoblot-based CETSA on endogenous ENL; assay type: cell-based; details: 80 μM, OCI/AML-2 cells, 1 hr
In short: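 CETSA on endogenous ENL followed a previously published protocol. Immunoblot detection used an anti-ENL rabbit monoclonal antibody (D9M4B) and an anti-GAPDH mouse monoclonal antibody (6C5).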

ENL YEATS [4] = target: T2, ENL YEATS; assay: MALDI-TOF mass spectrometry for covalent adducts; details: high-resolution MALDI-TOF

Q: How did the “concentration required to elevate the luminescence from SMARCA4(BD)-HiBiT” value (SMARCA4(BD)-HiBiT; ITDR) turn out when `O=C(/C=C/N1C[C@H]2C[C@@H]1CN2c1ccccn1)c1ccccc1O` [PFI-3] was run?
A: 80 µM

Q: And the “luminescence of SMARCA4(BD)-HiBiT” value (SMARCA4(BD)-HiBiT)?
A: able to elevate luminescence

Q: Which results are given for `C[C@H]1CCCN1Cc1nc2cc(NC(=O)c3ccc4c(cnn4C)c3)ccc2[nH]1` [SGC-iMLLT]?
A: luminescence of SMARCA4(BD)-HiBiT (SMARCA4(BD)-HiBiT): no such effect; ITDR luminescence, AF9(YEATS)-HiBiT (AF9(YEATS)-HiBiT): dose-dependent increases in luminescence; luminescence of ENL(YEATS)-HiBiT in cell lysates (ENL(YEATS)-HiBiT [1]): luminescence was increased; luminescence-based melt curve of full-length ENL-HiBiT (full-length ENL-HiBiT): did not affect; ITDR luminescence, wild-type ENL YEATS (ENL(YEATS)-HiBiT [2]; 37 °C, HEK293T cells, 1 hour): dose-responsive increases in luminescence; CETSA melt curve of ENL(YEATS)-HiBiT (ENL(YEATS)-HiBiT [2]; HEK293T cells, 1-hour treatment, luminescence normalized to 37 °C): rightward shift

Q: Which IC50 (AF9 YEATS) does the source give for `O=C(/C=C/c1ccc(-n2ccnc2)cc1)N1CCN(C(=O)c2ccco2)CC1` [sCGT990] here?
A: 62 µM

Q: What about the “IC50, HTRF ENL YEATS association with H3K27cr” value (ENL YEATS [3]) of the same compound?
A: 19 µM

Q: And the “binding to YEATS4/GAS41” value (YEATS4/GAS41)?
A: does not efficiently bind

Q: What about the “inhibition of BRD4 BD1 association with tetra-acetyl H4” value (BRD4 bromodomain 1 (BD1)) of the same compound?
A: does not inhibit

Q: And the “stabilization of endogenous ENL by immunoblot-based CETSA” value (endogenous ENL protein)?
A: weak, if any, stabilization

Q: What about the “covalent adducts with ENL YEATS” value (ENL YEATS [4]) of the same compound?
A: unable to identify covalent adducts

Q: And the “concentration required to reliably elevate ENL(YEATS)-HiBiT luminescence” value (ENL(YEATS)-HiBiT [2]; living cells, dose-response)?
A: 80 µM

Q: With “crotonylated histone peptide: peptide substrate, H3K27cr, used to treat cell lysates” as the compound, how does the “luminescence of ENL(YEATS)-HiBiT in cell lysates” value (ENL(YEATS)-HiBiT [1]) read?
A: luminescence was increased
